Reference: ChEMBL document CHEMBL4000155, “Synthesis and Antileukemic Activities of Piperlongumine and HDAC Inhibitor Hybrids against Acute Myeloid Leukemia Cells” (J Med Chem, 2016)
Activity calls are given as the source filed them. No cut-off for these calls is given here.

Experiments:
[1] = Stability of the compound in human U937 cell lysate at 50 uM incubated for 1.5 hrs in presence of GSH by HPLC analysis; assay type: ADME, cell-based; conditions: u-937, 1.5 h
U-937 [2] = test: Induction of apoptosis in p53 null human U937 cells at 2 uM after 24 hrs by annexin V-FITC/PI staining based flow cytometry; assay type: functional
Outline: (§1)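 Human U937 AML cells (p53 null) in RPMI 1640 with 10% FBS, 2 mM L-glutamine, penicillin/streptomycin, 37 °C, 5% CO2. Exposed 24 h to compound alone or with SAHA; vehicle DMSO < 0.1% v/v. Annexin V-FITC/PI staining and flow cytometry, reported as % Annexin V+ cells. Three independent experiments in triplicate; one representative shown. EC50 taken as concentration giving 50% Annexin V+ cells versus vehicle.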

MOLM-13 [3] = test: Induction of apoptosis in human MOLM13 cells harboring wild type p53/FLT3-ITD mutant at 4 uM after 24 hrs by annexin V-FITC/PI staining based flow cytometry; assay type: functional
Outline: (§2)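 Cells treated 24 h, single agents or SAHA+PL at 1:1 (each drug at the stated concentration). Annexin V-FITC/PI kit staining, then flow cytometry, reported as % Annexin V+ cells. Three independent experiments in triplicate, with data from one representative experiment. DMSO <0.1% vehicle control.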

U-937 [4] = test: Induction of cell death in p53 null human U937 cells after 24 hrs by annexin V-FITC/PI staining based flow cytometry; assay type: functional; outline: as §1
[5] = Chemical stability of the compound in pH 7.4 phosphate buffer at 50 uM incubated up to 4 hrs in presence of GSH by HPLC analysis; assay type: physicochemical; conditions: pH 7.4, 4 h
Outline: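 Compound at 50 μM incubated with or without 5 mM GSH in phosphate buffer pH 7.4 at 37 °C for up to 4 h. Mixtures analysed by HPLC with water/0.1% formic acid/10% methanol versus 0.1% formic acid in acetonitrile, 0.5 mL/min, 10–80% B gradient over 18 min.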

U-937 [6] = test: Induction of apoptosis in p53 null human U937 cells at 0.25 uM after 24 hrs by annexin V-FITC/PI staining based flow cytometry; assay type: functional; outline: as §2
U-937 [7] = test: Induction of apoptosis in p53 null human U937 cells at 1 uM after 24 hrs by annexin V-FITC/PI staining based flow cytometry; assay type: functional; outline: as §2
MOLM-13 [8] = test: Induction of cell death in human MOLM13 cells harboring wild type p53/FLT3-ITD mutant assessed as combination index at 1 to 4 uM after 24 hrs in presence of SAHA by annexin V-FITC/PI staining based flow cytometry; assay type: functional
Outline: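 Cells given SAHA and PL alone or together at 1:1 ratio for 24 h, then Annexin V-FITC/PI staining and flow cytometry. Combination index computed from the % Annexin V+ data; CI < 1 synergistic, = 1 additive, > 1 antagonistic. Triplicates, three independent experiments.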

Homo sapiens = organism: Homo sapiens; test: Effect on SAHA-induced HDAC inhibition in p53 null human U937 cells assessed as hyper acetylation of histone H4 at 1 uM after 4 hrs by Western blot analysis; assay type: cell-based
Outline: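 U937 cells treated at 1 μM for 4 h. Whole-cell lysates run on SDS-PAGE, transferred to PVDF and immunoblotted for acetyl-histone H4, histone H4, acetyl-α-tubulin and β-actin.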

OCI-AML-3 = test: Antiproliferative activity against human OCI-AML3 cells after 72 hrs in presence of SAHA by MTT assay; assay type: functional, cell-based; conditions: OCI-AML-3, 72 h
Outline: (§3)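 AML cell lines grown in RPMI 1640 with 10% FBS (20% for MOLM-13), 2 mM L-glutamine and penicillin/streptomycin at 37 °C, 5% CO2. Ara-C-resistant HL-60 and CMK sublines came from stepwise cytarabine selection and were kept in 600 nM or 300 nM cytarabine respectively. Cells were treated 72 h. MTT 0.05 mg/mL, 3 h at 37 °C, DMSO solubilization, absorbance at 570 nm. IC50 given ± SEM.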

CMK = test: Antiproliferative activity against human CMK cells after 72 hrs in presence of SAHA by MTT assay; assay type: functional, cell-based; outline: as §3
MOLM-13 [9] = test: Induction of apoptosis in human MOLM13 cells harboring wild type p53/FLT3-ITD mutant at 4 uM after 24 hrs in presence of SAHA by annexin V-FITC/PI staining based flow cytometry; assay type: functional; outline: as §2

Stability [1]	Stability [5]	IC50 (OCI-AML-3) [nM]	SMILES	Activity (U-937 [2]) [%]	Activity (MOLM-13 [3]) [%]	Activity (U-937 [4])	Activity (U-937 [6])	Activity (U-937 [7]) [%]	CI (MOLM-13 [8])	Activity (Homo sapiens)	IC50 (CMK) [nM]	Activity (MOLM-13 [9]) [%]
Unstable	Stable	–	COc1cc(/C=C/C(=O)N2CCC=CC2=O)cc(OC)c1OCCCCCCC(=O)NO	56.9	80.3	Dose-dependent effect	inactive	13.7	–	–	–	–
–	–	1110	COc1cc(/C=C/C(=O)N2CCC=CC2=O)cc(OC)c1OC [PIPLARTINE]	–	–	–	–	–	<=1.1	inactive	613	77.5
